# From PubChem
# TDP2 absorb: human TDP2 enzyme inhibitors, primary screen, biochemical, epi absorbance, recombinant enzyme; Tyrosyl-DNA phosphodiesterase 2 (Homo sapiens), O95551; T5PNP hydrolysis, p-nitrophenol absorbance 415 nm; inhibition, % at 12.8 µM; 0.34% of 370,000 active; AID 720702, 2013;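 active = inhibition above the mean of all tested compounds plus 3 SD, set per campaign, cut at about 25% in these data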
# Target sequence (O95551 whole entry, looked up): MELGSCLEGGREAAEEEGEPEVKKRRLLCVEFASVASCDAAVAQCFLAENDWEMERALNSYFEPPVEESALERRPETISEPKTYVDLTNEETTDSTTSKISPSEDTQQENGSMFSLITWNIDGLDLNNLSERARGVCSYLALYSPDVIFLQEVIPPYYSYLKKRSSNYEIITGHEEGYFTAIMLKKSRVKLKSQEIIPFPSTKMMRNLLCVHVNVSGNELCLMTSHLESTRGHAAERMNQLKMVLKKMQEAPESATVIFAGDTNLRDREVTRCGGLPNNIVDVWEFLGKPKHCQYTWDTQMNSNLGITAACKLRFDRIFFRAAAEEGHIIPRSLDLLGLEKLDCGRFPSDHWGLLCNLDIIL
#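 Incubation: 2 h at 37 °C; Test system: recombinant human TDP2; Quantity: enzyme 120 nM; Read-out basis: percent inhibition; Medium: 50 mM Tris-HCl pH 7.5 with Mg2+, KCl, DTT, BSA; Repeats: single replicate; Compound: 12.8 µM single point, 1% DMSO; Signal: epi absorbance; Reagent: 5 mM T5PNP chromogenic substrate; Benchmarks: no-enzyme high, DMSO-plus-enzyme low.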
# Apaf-1 inh: inhibitors of human Apaf-1 apoptosome, primary screen, biochemical, DEVD-Rh110 fluorescence, uHTS | reconstituted apoptosome caspase-3 activity | inhibition, % at 20 µM | 0.71% of 330,000 active; active = inhibition of at least 40% at 20 µM
#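 Material: biochemical Apaf-1 apoptosome reconstitution. Medium: Hepes buffer, pH 7.5. Also added: cytochrome c activation, bis-DEVD rhodamine 110 substrate. Timing: 30 min compound preincubation, 50 min activation, room temperature. Measured by: rhodamine 110 fluorescence at Ex 480/Em 540 nm.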
# SIAE inh: human SIAE inhibitors, primary screen, biochemical, fluorescence polarization, FP-Rh probe, 1536-well HTS. Sialate O-acetylesterase (Homo sapiens), Q9HAT2. SIAE FP-Rh probe binding. inhibition, % at 9.66 µM. 0.69% of 370,000 active. AID 1053197, 2014;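 active = inhibition above a cutoff: mean of compounds within the control limits plus 3 SD of those, cut at about 17% in these data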
# GSTO1 counter: inhibitors of recombinant GSTO1, primary screen, counter-screen for RBBP9 inhibitor project, biochemical, fluorescence polarization | inhibition, % at 5.96 µM | activity-based probe fluorescence polarization | AID 1974, 2009 | 1.1% of 300,000 active | Glutathione S-transferase omega-1 (Homo sapiens), P78417;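 active = inhibition above the campaign mean inhibition plus 3 SD, cut at about 35% in these data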
# Target sequence (P78417 whole entry, looked up): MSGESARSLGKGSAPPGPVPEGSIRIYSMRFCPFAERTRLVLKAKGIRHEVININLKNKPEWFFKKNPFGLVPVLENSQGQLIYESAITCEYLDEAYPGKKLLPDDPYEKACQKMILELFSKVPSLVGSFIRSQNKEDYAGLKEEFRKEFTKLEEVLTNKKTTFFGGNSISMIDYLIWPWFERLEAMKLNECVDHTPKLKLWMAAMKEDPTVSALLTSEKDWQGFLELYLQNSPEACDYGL
# TCR-CD3 inh: inhibitors of human TCR-CD3 interaction, primary screen, biochemical, fluorescence, TAMRA-labeled TCR probe; 0.37% of 360,000 active; T-cell receptor (TCR); inhibition, % at 9.4 µM;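 also: recombinant mutant TCR 2C K166C tagged with TAMRA read by polarization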
# PAD4 inh: human PAD4 inhibitors, primary screen, biochemical, fluorescence polarization, 1536-well format; Protein-arginine deiminase type-4 (Homo sapiens), Q9UM07; recombinant PAD4, RCA probe fluorescence polarization; inhibition, % at 6.36 µM; 0.41% of 330,000 active;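 active = percent inhibition above a cutoff equal to the mean of all tested compounds plus 3 SD, cut at about 15% in these data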
# BSA probe FL: compounds interfering with TAMRA-BSA probe, counter-screen for TCR-CD3 interaction inhibitor project, biochemical, fluorescence, TAMRA-labeled BSA. shares compounds with TCR-CD3 inh. inhibition, % at 9.4 µM. 10% of 1,200 active. TAMRA-labeled BSA probe fluorescence counterscreen; in the data active = inhibition above about 23%
# TCR-CD3 inh conf: TCR-CD3 interaction inhibitors, retest, confirmation, biochemical, fluorescence, TAMRA-labeled TCR probe | shares compounds with TCR-CD3 inh | TAMRA-labeled TCR probe fluorescence binding assay | inhibition, % at 9.4 µM | 48% of 1,200 active | AID 652036, 2013
# A number is an active result; 0 = inactive; - = no result shown. Most compounds without a hit are left out; they make up all but 2.4% or so of the library. Rule as the data show it, unless noted: active = inhibition above about 19%; inactive = the rest.
SMILES,TDP2 absorb,Apaf-1 inh,SIAE inh,GSTO1 counter,TCR-CD3 inh,PAD4 inh,BSA probe FL,TCR-CD3 inh conf
COc1ccccc1NC(=O)NNC(=O)c1ccc2ccccc2c1O,0,0,0,-,36,-,0,25
O=S(=O)(Nc1cccc2ncccc12)c1cccc(C(F)(F)F)c1,0,0,0,-,20,0,0,0
O=C(COC(=O)c1c2c(nc3ccccc13)/C(=C\c1cccs1)CCC2)Nc1ccccc1,0,0,0,0,0,0,-,-
COc1cc(Br)cc2cc(C(=O)N3CCN(C(=O)c4ccco4)CC3)c(=O)oc12,0,0,0,0,20,0,0,19
Cc1cccc(C(=O)NNC(=O)c2ccco2)c1O,0,0,0,0,19,0,0,0
CC(C)C(=O)Nc1ccc(C(=O)NNC(=S)NC(=O)c2ccccc2[N+](=O)[O-])cc1,0,0,0,0,25.8,0,0,33.4
c1cc(-c2ccoc2)n2ccnc2c1,0,-,0,-,25,-,0,0
COc1ccc(/C=N/Nc2cc(C)nc(-n3nc(C)cc3C)n2)cc1,0,0,0,0,0,0,-,-
O=C1NC(=O)C2(N1)C(=O)c1cccc3cccc2c13 (stereo not given),0,-,0,-,61,-,37,31
Cc1ccc(C(C[N+](=O)[O-])c2c(N)n(C)c(=O)n(C)c2=O)cc1 (stereo not given),0,0,0,0,0,0,-,-
CCCCSc1ccc(NC(=O)c2cccnc2)cc1,0,0,0,0,0,0,-,-
CCOC(=O)C1CCCN(c2c(NCCC(C)C)c(=O)c2=O)C1 (stereo not given),0,0,0,0,0,0,-,-
Cc1cnc(NC(=O)Cc2ccccc2F)s1,0,0,0,0,0,0,-,-
COc1ccccc1-c1noc2c1C(=O)N(Cc1cn(-c3ccc(Cl)cc3)nn1)CC2,0,-,0,-,0,-,-,-
C=CCNC(=S)Nc1ccc2nsnc2c1,0,0,0,0,0,0,-,-
CC(C)c1ccc(N2C(=O)/C(=C/N(C)C)SC2=S)cc1,0,0,0,0,66.7,0,149.6,131.8
O=C(N/N=C/c1c(O)n(Cc2ccco2)c(=O)[nH]c1=O)c1ccccc1,0,0,0,0,23,0,0,20
CCOCCCNC(=O)c1cc(Sc2ccc(F)cc2)nc2ccccc12,0,0,0,0,0,0,-,-
O=C(Cc1cccs1)N(Cc1ccco1)C1(C(=O)NC2CCCCC2)CCCCC1,0,0,0,0,0,0,-,-
CC(=O)c1sc2nc(-c3ccco3)ccc2c1N,0,0,0,38.9,24.0,0,0,0
Nc1ccc([N+](=O)[O-])cc1C(=O)NNC(=O)c1ccco1,0,0,0,0,27,0,0,32
C[C@]12C=C[C@H](O)CC1=CCC1C2CC[C@@]2(C)C1CCC21OCCO1 (stereo not given in full),0,0,0,-,0,0,-,-
C[C@]12c3[nH]c4ccc(Cl)cc4c3CCN1C(=O)[C@@H](CC(=O)NCCN1CCOCC1)C[C@@H]2C(=O)N1CCCCC1,0,0,0,-,36,0,0,0
C[C@H](NC(=O)c1nc[nH]c1C(=O)N[C@@H](CCCCNC(=O)OC(C)(C)C)C(=O)OC(C)(C)C)C(=O)OCc1ccccc1,0,0,0,0,27,0,0,0
CC(C)C[C@H](NC(=O)c1nc[nH]c1C(=O)N[C@@H](CCCCNC(=O)OC(C)(C)C)C(=O)OC(C)(C)C)C(=O)OCc1ccccc1,0,0,0,0,0,0,-,-
SMILES,TDP2 absorb,Apaf-1 inh,SIAE inh,GSTO1 counter,TCR-CD3 inh,PAD4 inh,BSA probe FL,TCR-CD3 inh conf
O=C1[C@H]2[C@@H](c3ccc(F)cc3)N3C(=O)N(c4cccc(F)c4)C(=O)[C@@]3(Cc3ccccc3)[C@H]2C(=O)N1C1CCCCC1,0,0,0,0,0,0,-,-
CCc1ccc(NC(=O)NNC(=O)c2ccc3ccccc3c2O)cc1,0,0,0,-,22,-,0,29
COc1ccc(C(=O)NNC(=S)NC(=O)c2ccc(Br)o2)cc1OC,0,0,0,0,20,0,0,25
Cc1cc(C(=O)NNC(=O)Nc2ccccc2)no1,0,0,0,0,0,0,-,-
O=C(/C=C/c1ccccc1)c1cc(Br)ccc(=O)c1O,0,0,0,0,0,0,-,-
COc1cc([N+](=O)[O-])cc(/C=N/NC(=O)c2cc(C)nc3ccccc23)c1O,0,0,0,0,24,0,0,23
O=C(NCC1CCCO1)c1cc2c([nH]c3ccccc32)c(-c2cccc(Cl)c2)n1 (stereo not given),-,0,-,0,-,0,-,-
COc1ccc(-c2cn3cc(C(=O)NN)ccc3n2)cc1,0,0,0,0,21,0,0,0
C/C(=N\NC(=O)COc1ccccc1-c1ccccc1)c1ccc(O)cc1O,0,0,0,0,19,0,0,29
CC(=O)c1ccc(OC2(C)CCN(Cc3cc4ccccc4[nH]3)C2)cc1 (stereo not given),0,-,0,-,31,-,0,0
COc1ccc(-c2cnnn2-c2ccc(NC(=O)c3ccc(S(=O)(=O)N4CCCCC4)cc3)cc2)cc1OC,0,0,0,0,19,0,0,23
COc1ccccc1NC(=O)C1=C(C)Nc2nc(-c3ccccc3)nn2C1c1ccccn1 (stereo not given),0,0,0,0,0,0,-,-
O=C(Cn1ccc(C(F)(F)F)n1)Nc1ccc(S(=O)(=O)NCc2ccco2)cc1,0,0,0,0,0,0,-,-
CCOc1ccc(CN(C)C(=O)CNC(=O)c2ccc3ccccc3c2)cc1OC,0,0,0,0,0,0,-,-
CN=c1scc(-c2cccs2)n1/N=C/c1ccc(O)c(O)c1O,0,0,0,0,28.1,0,0,22.5
O=c1[nH]c(=S)[nH]c2nc(-c3ccccc3)cnc12,0,0,0,0,0,0,-,-
